Published values pooled from the literature.
Target: Mitogen-activated protein kinase kinase kinase 9 (MAP3K9, Homo sapiens, UniProt P80192)

SMILES	observed	mode	method	concentration	endpoint	result
Cc1nn(C)cc1-c1nc2c(N3CCN(Cc4ccc(Cl)cc4)CC3)c(Cl)cnc2[nH]1	binding		competition with immobilised ligand	1 µM	remaining binding	15%
C#Cc1n[nH]c2c(-c3cn([C@@H](C)c4ccccc4)c(=O)[nH]c3=O)cc(F)cc12	enzyme activity	inhibitor		0.1 µM	inhibition	11%
COc1ncccc1-c1cnn2ccc(N3CCN(C(=O)OC(C)C)CC3)nc12	binding		competition with immobilised ligand	1 µM	remaining binding	100%
Cn1cc(-c2cccc(N3CCc4c(sc5c4CC(C)(C)C5)C3=O)c2CO)cc(Nc2ccncn2)c1=O	enzyme activity	inhibitor		1 µM	inhibition	-3%
Nc1ncc(-c2nc(N3CCOCC3)nc(N3CCOCC3)n2)c(C(F)F)n1	binding		competition with immobilised ligand	10 µM	remaining binding	42%
CC(C)(C)c1cc(C=C(C#N)C#N)cc(Br)c1O	enzyme activity	inhibitor		0.5 µM	remaining activity	90.2%
Cn1cc(-c2cc(F)cc(N3CCn4c(cc5c4CCCC5)C3=O)c2CO)cc(Nc2ccc(N3CCN(C4COC4)CC3)cn2)c1=O	enzyme activity	inhibitor		0.1 µM	inhibition	4%
O=c1[nH]c2ccccc2n1C1CCN(Cc2ccc(-c3[nH]c4cc5ncnc5cc4nc3-c3ccccc3)cc2)CC1	cell-free assay			0.5 µM	remaining signal	93.9%
Cn1cncc1[C@](O)(COc1ccc(C#N)cc1-c1ccc(OC(F)(F)F)cc1)c1ccc(C#N)cc1	cell-free assay		competition with immobilised ligand	1 µM	remaining binding	81%
COc1cc(Nc2ncc(F)c(Nc3ccc4c(n3)NC(=O)C(C)(C)O4)n2)cc(OC)c1OC	binding		competition with immobilised ligand	10 µM	inhibition	99%
N#CC1(c2ccccn2)CCN(Cc2cc(C(=O)O)c(=O)n3ccccc23)CC1	cell-free assay		competition with immobilised ligand	1 µM	remaining binding	92%
C#Cc1n[nH]c2c(-c3cn([C@@H](C)c4ccccn4)c(=O)[nH]c3=O)cc(F)cc12	enzyme activity	inhibitor		0.1 µM	inhibition	8%
